Our source for the yeast fitness values is the RNAGym collection of RNA variant scans (doi:10.1126/science.aae0568).

Fewer inactive variants are shown than the library holds.

The chains are these.
B1: tRNA (parent)
chain: GUUCCGUUGGCGUAAUGGUAACGCGUCUCCCUCCUAAGGAGAAGACUGCGGGUUCGAGUCCCGUACGGAACG

In this data set the parent is B1. The experiment in a line: yeast fitness relative to wild type (ratio to wild type); higher = fitter; tRNA-Arg(CCU), competitive growth, 37 C, YPD. In a few lines:
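Start and end populations of a pooled competition were compared by 100-nucleotide paired-end sequencing of gene amplicons. The Saccharomyces cerevisiae strains carried tRNA-Arg(CCU) gene variants at the native genomic locus, synthesised with a 3% per-site mutation rate at 69 sites, and competed in YPD at 37°C for 24 hours in six parallel replicates. Darwinian fitness relative to wild type was based on the change in genotype frequencies. Genotypes required ≥ 100 starting reads, and estimates < 0.5 were set to 0.5.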
A15G A40G: the yeast fitness was determined as 0.758. On to U26A C62A, for which the yeast fitness turned out to be 0.803. For C11U C30A G39A U47A G63C the value was at most 0.5; for U3A G10C A36U A40C A57G C60G, at most 0.5. As for U26C C30U U59A A69U, the yeast fitness was at most 0.5. For C4G C29G the value was 0.69.

Take A20G C30A A69C: the yeast fitness was found to be 0.752. The figure for G9A U26A G56A G67A is at most 0.5; for G18A A43G A65C it is 0.595. Take C5A C22U C30U G68U: the yeast fitness was at most 0.5. As for G68A A69C, the yeast fitness stood at 0.766. On to C22A A43C G56A, for which the yeast fitness amounted to 0.853. The figure for C4A A45C U47A A70G is at most 0.5; for A21C U26G A65G A69C it is at most 0.5; for C30G G39C it is 0.579. The figure for C22G C30G C55A U64C is 0.581. The figure for C22G C31A A43G A57C A65U is at most 0.5; for G12C A15U C24A C61U it is at most 0.5; for A14C C22U C66U it is at most 0.5.

In the case of U16A A37G G44A A69U, the yeast fitness was at most 0.5.

Turning to G6A G56A, the yeast fitness turned out to be 0.852. For U7A G12C C27G C31A C46A C62G the value was at most 0.5; for C5U A14C, 0.593; for A40U A65C A69U, 0.699. In the case of U7A U19A C29A G68C, the yeast fitness was at most 0.5. The figure for A15C G68U is 0.735; for C11G A21G G50A U64A it is at most 0.5; for C30A U53C A70C it is 0.506. Turning to U28C A42G C55U A70U, the yeast fitness was at most 0.5. The figure for C33G G44A G56A C61U is at most 0.5; for A15C U47A G52A it is 0.576. Take U7A C60G A70C: the yeast fitness is at most 0.5. For G9C C31G A40C the value was 0.597; for G10A C24G C27U, 0.547; for G39A C46U G67A, 0.575. The figure for C5U C22U G41C C49G U59G G63A C66U is at most 0.5. Regarding U2G C46A G68C, the yeast fitness is at most 0.5.

Take C33G C34U A65U: the yeast fitness was found to be 0.629. A14G C29A C31A A40C G44A U59A: the yeast fitness was at most 0.5. As to C24U A42G C49G C61G, the yeast fitness came out at 0.627. With C27G A42C G63C, the yeast fitness is at most 0.5. G6C C60U C62A: the yeast fitness was at most 0.5. For C31U G67C the value was 0.902; for A15C G23C C55A A65G, at most 0.5; for U2C A14C G39A A57U, at most 0.5. As for C24G C30A U47C G63A, the yeast fitness was at most 0.5. Consider U19A C22G C34U A42G A43G G51A A70U, for which the yeast fitness was at most 0.5. As for A15U C27A A65C G67A A69C, the yeast fitness is at most 0.5. Take C11U G12A C31U U53C A65C: the yeast fitness was at most 0.5.

For A21U C27G C33G A69U, the yeast fitness was at most 0.5. As to U26A C30A C34A A45C, the yeast fitness is at most 0.5. For U2C C24G C46U the value was at most 0.5; for C33U A40G, 0.71; for G12C U26C A37G, at most 0.5. A37C A57G: the yeast fitness came to 0.665. For U32C A57G the value was 0.861; for C5U U19A G25C A43U, 0.758. For G6C A14G C49G G50A the value was at most 0.5. In the case of U2G G18C U26A C33U C46U A57C, the yeast fitness was at most 0.5.

As for C27A C30A A45C G56C C60U G68U, the yeast fitness is at most 0.5. C4G G18A A57C: the yeast fitness is at most 0.5. The figure for U8G C31G G41C G50C C60U A69C is at most 0.5.

Take G48C G52C A57C G58A: the yeast fitness was at most 0.5.

Turning to A15U G51C, the yeast fitness was found to be 0.555.

Consider C4A C46G, for which the yeast fitness is 0.847.

For the variant A40U A42G C55A, the yeast fitness was at most 0.5. For G23C G41A the value was 0.716; for C5G C66A A69U, 0.574; for U2G G18A C29G C31G G52A, at most 0.5.

For C30A A57U, the yeast fitness turned out to be 0.768. For C22U A42G A45C C55G U64G the value was at most 0.5; for U32C U35C C49G, 0.545.

For C4G G12U A14C U16C C49U A65G, the yeast fitness was at most 0.5. The figure for C27G A43U is 0.604; for C11A C30U C49G it is 0.579. The figure for G23C A65U is 0.585. The figure for U2A U13G U28A A36U A45U A57G is 0.59. C5A G9C A40G: the yeast fitness was at most 0.5.

Turning to A14C A42U C55G U59A, the yeast fitness came out at 0.612. For the variant U26A G51A, the yeast fitness turned out to be 0.769. Regarding G23C A65G C66A, the yeast fitness was at most 0.5. The figure for G48A U54G A70U is at most 0.5; for C31A C60A A65U it is 0.619; for C5A A21C C24A A70U it is at most 0.5. For A42C G63C A69C the value was at most 0.5; for A37C G67U, 0.828; for C4A U13A A70G, at most 0.5.

Take G12C A20U: the yeast fitness came out at 0.75. As for A36C G68A, the yeast fitness was 0.56.

Turning to C33G A45G U64A, the yeast fitness came to 0.586. For G23A C31U C33G A65G the value was at most 0.5; for C31U G39C G58A, 0.552; for U19C C30U G51C, 0.693. For A15C C49U U54C C55G U64C the value was at most 0.5; for U3C U8A A15C C31G C49U A57U G67C, at most 0.5; for U16C A21U A43U C61G, at most 0.5. For U19C U26A U32A the value was 0.541; for G10A A36U A43G C66A, at most 0.5. For G12A U26A C31G, the yeast fitness was 0.541. For C11U U19G A69U the value was 0.782; for G17A G25C A65C, 0.611; for U7G G48A A69C, 0.697. As to C34U U35C, the yeast fitness is 0.607. The figure for C30G A37C C46G is at most 0.5; for C11U C27A it is 0.791; for G41C C55A A69U it is at most 0.5. For C31G A65C the value was 0.691.

Consider C24A G39C G51A G63A, for which the yeast fitness was at most 0.5.

As for C5G U19G C22U U32C A65C C66U, the yeast fitness was at most 0.5. With U3C U19G A43U A65G G68A, the yeast fitness was at most 0.5. For A37G C62A the value was 0.582; for C22U U32G C34U A40G, 0.62.

Regarding C34A C49A U59G C66U, the yeast fitness was at most 0.5. The figure for U59C A70C is 0.897; for U7A A37U C49U C55U A57C C61U it is 0.934.

Take U3C A20G: the yeast fitness turned out to be 0.917. With G10A A21U A42G, the yeast fitness is at most 0.5.

As to A20C C46G, the yeast fitness was 1.02. For the variant C5G A14U A37U A45C C62U, the yeast fitness is at most 0.5.

For A45U C55U C62A, the yeast fitness was at most 0.5. For A20U U26C C30A U47A A65U the value was at most 0.5; for C11A C24G, 0.52. Regarding A15G U26G G41A G56A, the yeast fitness was at most 0.5. Take C4U U26C G44A: the yeast fitness came out at 0.569. C5G G25C G44A: the yeast fitness was at most 0.5. On to C4G A20C C30A C31G C34A A37G C49A A57C, for which the yeast fitness was at most 0.5. For U32G G39C A43G G52C the value was 0.571. G10A U47G A65C: the yeast fitness is at most 0.5.

Turning to A20C C30G C60G, the yeast fitness is at most 0.5. For C31U U47G G56C the value was at most 0.5.

Take C30A A36C C46G: the yeast fitness stood at 0.532. For G10A C31U A40C G48A the value was at most 0.5. C5A U16C C22U: the yeast fitness is 0.612. The figure for G6A A21C C33G is at most 0.5. As for U19G C46G A57C, the yeast fitness is at most 0.5.

Take U2C C33U C61G: the yeast fitness was at most 0.5. On to U8A G12C U47A C62U, for which the yeast fitness was determined as 0.545. Turning to G17A C22U C27A C30G C66G, the yeast fitness was at most 0.5. For G41A A70U, the yeast fitness worked out at 0.977.

Consider A20C U32G A45G U53A U54A, for which the yeast fitness was found to be 0.533. The figure for C5A C31A A37C C46U is at most 0.5; for A20U G41C G56C it is 0.574.

With C29A C33U G67A, the yeast fitness is at most 0.5.

For A21G C27U C61G A65U, the yeast fitness is at most 0.5. For G18U U26A C49U G50C the value was at most 0.5; for G9C A37G G68A, at most 0.5.

With A20G U26A G63A, the yeast fitness was found to be 0.613.

With C4A C30G C49U, the yeast fitness worked out at 0.566.

On to A14C C62G C66U, for which the yeast fitness is at most 0.5.

Consider C4G G9A G50C, for which the yeast fitness is 0.642. For U26G U35C G63A A70G the value was at most 0.5; for U3C A40G C46A A69C, 0.706; for C27G A36C G48C, at most 0.5. Take C29U C34A G51A: the yeast fitness came to 0.664. For G23C C30G A37U C62U A65U the value was at most 0.5; for A15G G67U, 0.662; for C5G A14G, 0.999. As for A21G G44C, the yeast fitness turned out to be 0.963. For U2A A57U the value was 0.663; for U3C C11G A57G, at most 0.5; for C11G U59A, 0.641.

As for G9A C24U U26G, the yeast fitness was 0.569. The figure for G6C A20G C61A is at most 0.5.

Consider G39C C55U, for which the yeast fitness came out at 0.572. The figure for G23C U53A is 0.55; for A15C U64C it is 0.956; for C24U U32C C46A it is 0.967.
